Publication PMC6683736 (The Journal of Cell Biology, 2019)

How the values were obtained:
Xenopus embryos = assay: Junctional localization in gastrula-stage embryos; assay type: in vivo, Xenopus laevis; conditions: live confocal, mNeon-tagged
In short: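 Embryos were microinjected in the animal hemisphere with mRNAs, either at the two-cell stage (each cell twice) or at the four-cell stage (once). They were raised to gastrula stage (10.5–12) and live-imaged by confocal. mNeon-tagged protein was coexpressed with BFP-ZO-1 (tight junction marker) and PLEKHA7-mCherry (adherens junction marker), and the junctional-to-cytosolic intensity ratio was quantified.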

Scribble PDZ1 domain = assay: X-ray crystal structure of Scribble PDZ1/SGEF-PDZpeptide complex; assay type: binding, human; conditions: 1.1 Å, PDB ID 6MYE
Dlg1 = assay: Coimmunoprecipitation of SGEF constructs with GFP-Dlg1, HEK293FT lysates; assay type: binding, Mouse; conditions: GFP-trap nanobodies, WB
In short: (§1)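 HEK293FT cells were co-transfected by calcium phosphate; medium was changed at 24 h and cells harvested at 48 h. Lysis was in Tris-HCl pH 7.4, MgCl2, 150 mM NaCl, 1% Triton X-100 and protease inhibitors. Equal protein was incubated with GFP-Trap beads for 1 h at 4°C, washed four times, then immunoblotted with anti-GFP and anti-myc (or anti-His).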

Scribble = assay: Coimmunoprecipitation of SGEF constructs with GFP-Scribble, HEK293FT lysates; assay type: binding, Human; conditions: GFP-trap nanobodies, WB
SGEF = assay: Coimmunoprecipitation of Dlg1 constructs with SGEF, HEK293FT lysates; assay type: binding, Human; conditions: WB
In short: as §1

Molecule | interaction with Dlg1 (Dlg1) | interaction with Scribble (Scribble) | other results
mNeon-RhoG: mNeon-tagged small GTPase RhoG, 1–191 |  |  | localization at apical junctional complex (Xenopus embryos): more broadly localized along the lateral membrane
ac-KPNGLLITDFPVEDCONH2 [SGEF-PDZpeptide] |  |  | accessible surface area covered by peptide (Scribble PDZ1 domain): ~500 Å^2; binding register in the PDZ pockets (Scribble PDZ1 domain): novel interactions through pockets near the α1 helix in Scribble PDZ1 (S+1 pocket), which accommodate the P+1 Pro in SGEF; residues of peptide interacting with Scribble PDZ domain (Scribble PDZ1 domain): 11 residues
SGEF ΔETNV: SGEF with deletion of the PBM, 1–867 (protein, left off: myc (inferred from the legends of Figures 1 and 2), end not stated, kept) MDGESEVDFSSNSITPLWRRRSIPQPHQVLGRSKPRPQSYQSPNGLLITDFPVEDGGTLLAAQIPAQVPTASDSRTVHRSPLLLGAQRRAVANGGTASPEYRAASPRLRRPKSPKLPKAVPGGSPKSPANGAVTLPAPPPPPVLRPPRTPNAPAPCTPEEDLTGLTASPVPSPTANGLAANNDSPGSGSQSGRKAKDPERGLFPGPQKSSSEQKLPLQRLPSQENELLENPSVVLSTNSPAALKVGKQQIIPKSLASEIKISKSNNQNVEPHKRLLKVRSMVEGLGGPLGHAGEESEVDNDVDSPGSLRRGLRSTSYRRAVVSGFDFDSPTSSKKKNRMSQPVLKVVMEDKEKFSSLGRIKKKMLKGQGTFDGEENAVLYQNYKEKALDIDSDEESEPKEQKSDEKIVIHHKPLRSTWSQLSAVKRKGLSQTVSQEERKRQEAIFEVISSEHSYLLSLEILIRMFKNSKELSDTMTKTERHHLFSNITDVCEASKKFFIELEARHQNNIFIDDISDIVEKHTASTFDPYVKYCTNEVYQQRTLQKLLATNPSFKEVLSRIESHEDCRNLPMISFLILPMQRVTRLPLLMDTICQKTPKDSPKYEVCKRALKEVSKLVRLCNEGARKMERTEMMYTINSQLEFKIKPFPLVSSSRWLVKRGELTAYVEDTVLFSRRTSKQQVYFFLFNDVLIITKKKSEESYNVNDYSLRDQLLVESCDNEELNSSPGKNSSTMLYSRQSSASHLFTLTVLSNHANEKVEMLLGAETQSERARWITALGHSSGKPPADRTSLTQVEIVRSFTAKQPDELSLQVADVVLIYQRVSDGWYEGERLRDGERGWFPMECAKEITCQATIDKNVERMGRLLGL | still interacted efficiently with Dlg1 | no effect on the ability of SGEF to bind to Scribble | 
Dlg1 C-terminal construct: C-terminal half of Dlg1 comprising the SH3 and GUK domains (protein, left off: GFP (inferred from the legend of Figure 2), end not stated, kept) KRSLYVRALFDYDKTKDSGLPSQGLNFKFGDILHVINASDDEWWQARQVTPDGESDEVGVIPSKRRVEKKERARLKTVKFNSKTRDKGEIPDDMGSKGLKHVTSNASDSESSYRGQEEYVLSYEPVNQQEVNYTRPVIILGPMKDRINDDLISEFPDKFGSCVPHTTRPKRDYEVDGRDYHFVTSREQMEKDIQEHKFIEAGQYNNHLYGTSVQSVREVAEKGKHCILDVSGNAIKRLQIAQLYPISIFIKPKSMENIMEMNKRLTEEQARKTFERAMKLEQEFTEHFTAIVQGDTLEDIYNQVKQIIEEQSGSYIWVPAKEKL |  |  | interaction with SGEF (SGEF): able to bind efficiently to SGEF
SGEF 1–350: SGEF deletion mutant 1–350 (protein, left off: myc (inferred from the legend of Figure 2), end not stated, kept) MDGESEVDFSSNSITPLWRRRSIPQPHQVLGRSKPRPQSYQSPNGLLITDFPVEDGGTLLAAQIPAQVPTASDSRTVHRSPLLLGAQRRAVANGGTASPEYRAASPRLRRPKSPKLPKAVPGGSPKSPANGAVTLPAPPPPPVLRPPRTPNAPAPCTPEEDLTGLTASPVPSPTANGLAANNDSPGSGSQSGRKAKDPERGLFPGPQKSSSEQKLPLQRLPSQENELLENPSVVLSTNSPAALKVGKQQIIPKSLASEIKISKSNNQNVEPHKRLLKVRSMVEGLGGPLGHAGEESEVDNDVDSPGSLRRGLRSTSYRRAVVSGFDFDSPTSSKKKNRMSQPVLKVVMED | able to bind to Dlg1 |  | 
SGEF 228–871: SGEF deletion mutant, binds to Dlg1 but not to Scribble (protein, left off: myc (inferred from the legends of Figures 1 and 2), end not stated, kept) LENPSVVLSTNSPAALKVGKQQIIPKSLASEIKISKSNNQNVEPHKRLLKVRSMVEGLGGPLGHAGEESEVDNDVDSPGSLRRGLRSTSYRRAVVSGFDFDSPTSSKKKNRMSQPVLKVVMEDKEKFSSLGRIKKKMLKGQGTFDGEENAVLYQNYKEKALDIDSDEESEPKEQKSDEKIVIHHKPLRSTWSQLSAVKRKGLSQTVSQEERKRQEAIFEVISSEHSYLLSLEILIRMFKNSKELSDTMTKTERHHLFSNITDVCEASKKFFIELEARHQNNIFIDDISDIVEKHTASTFDPYVKYCTNEVYQQRTLQKLLATNPSFKEVLSRIESHEDCRNLPMISFLILPMQRVTRLPLLMDTICQKTPKDSPKYEVCKRALKEVSKLVRLCNEGARKMERTEMMYTINSQLEFKIKPFPLVSSSRWLVKRGELTAYVEDTVLFSRRTSKQQVYFFLFNDVLIITKKKSEESYNVNDYSLRDQLLVESCDNEELNSSPGKNSSTMLYSRQSSASHLFTLTVLSNHANEKVEMLLGAETQSERARWITALGHSSGKPPADRTSLTQVEIVRSFTAKQPDELSLQVADVVLIYQRVSDGWYEGERLRDGERGWFPMECAKEITCQATIDKNVERMGRLLGLETNV | able to bind efficiently to Dlg1 | unable to bind | localization at apical junctional complex (Xenopus embryos): predominantly cytosolic, with only a small fraction still targeted to junctions
414–871: C-terminal half of SGEF: DH-PH domain, SH3 domain and PBM (protein, UniProt Q96DR7 414-871, looked up, fragment) LRSTWSQLSAVKRKGLSQTVSQEERKRQEAIFEVISSEHSYLLSLEILIRMFKNSKELSDTMTKTERHHLFSNITDVCEASKKFFIELEARHQNNIFIDDISDIVEKHTASTFDPYVKYCTNEVYQQRTLQKLLATNPSFKEVLSRIESHEDCRNLPMISFLILPMQRVTRLPLLMDTICQKTPKDSPKYEVCKRALKEVSKLVRLCNEGARKMERTEMMYTINSQLEFKIKPFPLVSSSRWLVKRGELTAYVEDTVLFSRRTSKQQVYFFLFNDVLIITKKKSEESYNVNDYSLRDQLLVESCDNEELNSSPGKNSSTMLYSRQSSASHLFTLTVLSNHANEKVEMLLGAETQSERARWITALGHSSGKPPADRTSLTQVEIVRSFTAKQPDELSLQVADVVLIYQRVSDGWYEGERLRDGERGWFPMECAKEITCQATIDKNVERMGRLLGLETNV | showed no binding |  | 
Gly 45 residue for Pro: SGEF with Gly 45 replaced by Pro (protein, UniProt Q96DR7 1-871, looked up, variant G45P) Rho guanine nucleotide …: MDGESEVDFSSNSITPLWRRRSIPQPHQVLGRSKPRPQSYQSPNPLLITDFPVEDGGTLLAAQIPAQVPTASDSRTVHRSPLLLGAQRRAVANGGTASPEYRAASPRLRRPKSPKLPKAVPGGSPKSPANGAVTLPAPPPPPVLRPPRTPNAPAPCTPEEDLTGLTASPVPSPTANGLAANNDSPGSGSQSGRKAKDPERGLFPGPQKSSSEQKLPLQRLPSQENELLENPSVVLSTNSPAALKVGKQQIIPKSLASEIKISKSNNQNVEPHKRLLKVRSMVEGLGGPLGHAGEESEVDNDVDSPGSLRRGLRSTSYRRAVVSGFDFDSPTSSKKKNRMSQPVLKVVMEDKEKFSSLGRIKKKMLKGQGTFDGEENAVLYQNYKEKALDIDSDEESEPKEQKSDEKIVIHHKPLRSTWSQLSAVKRKGLSQTVSQEERKRQEAIFEVISSEHSYLLSLEILIRMFKNSKELSDTMTKTERHHLFSNITDVCEASKKFFIELEARHQNNIFIDDISDIVEKHTASTFDPYVKYCTNEVYQQRTLQKLLATNPSFKEVLSRIESHEDCRNLPMISFLILPMQRVTRLPLLMDTICQKTPKDSPKYEVCKRALKEVSKLVRLCNEGARKMERTEMMYTINSQLEFKIKPFPLVSSSRWLVKRGELTAYVEDTVLFSRRTSKQQVYFFLFNDVLIITKKKSEESYNVNDYSLRDQLLVESCDNEELNSSPGKNSSTMLYSRQSSASHLFTLTVLSNHANEKVEMLLGAETQSERARWITALGHSSGKPPADRTSLTQVEIVRSFTAKQPDELSLQVADVVLIYQRVSDGWYEGERLRDGERGWFPMECAKEITCQATIDKNVERMGRLLGLETNV |  | abolished the interaction | 
T49A (protein, UniProt Q96DR7 1-871, looked up, variant T49A) Rho guanine nucleotide …: MDGESEVDFSSNSITPLWRRRSIPQPHQVLGRSKPRPQSYQSPNGLLIADFPVEDGGTLLAAQIPAQVPTASDSRTVHRSPLLLGAQRRAVANGGTASPEYRAASPRLRRPKSPKLPKAVPGGSPKSPANGAVTLPAPPPPPVLRPPRTPNAPAPCTPEEDLTGLTASPVPSPTANGLAANNDSPGSGSQSGRKAKDPERGLFPGPQKSSSEQKLPLQRLPSQENELLENPSVVLSTNSPAALKVGKQQIIPKSLASEIKISKSNNQNVEPHKRLLKVRSMVEGLGGPLGHAGEESEVDNDVDSPGSLRRGLRSTSYRRAVVSGFDFDSPTSSKKKNRMSQPVLKVVMEDKEKFSSLGRIKKKMLKGQGTFDGEENAVLYQNYKEKALDIDSDEESEPKEQKSDEKIVIHHKPLRSTWSQLSAVKRKGLSQTVSQEERKRQEAIFEVISSEHSYLLSLEILIRMFKNSKELSDTMTKTERHHLFSNITDVCEASKKFFIELEARHQNNIFIDDISDIVEKHTASTFDPYVKYCTNEVYQQRTLQKLLATNPSFKEVLSRIESHEDCRNLPMISFLILPMQRVTRLPLLMDTICQKTPKDSPKYEVCKRALKEVSKLVRLCNEGARKMERTEMMYTINSQLEFKIKPFPLVSSSRWLVKRGELTAYVEDTVLFSRRTSKQQVYFFLFNDVLIITKKKSEESYNVNDYSLRDQLLVESCDNEELNSSPGKNSSTMLYSRQSSASHLFTLTVLSNHANEKVEMLLGAETQSERARWITALGHSSGKPPADRTSLTQVEIVRSFTAKQPDELSLQVADVVLIYQRVSDGWYEGERLRDGERGWFPMECAKEITCQATIDKNVERMGRLLGLETNV |  | completely abolish the interaction | 
